The values that follow come from ChEMBL document CHEMBL3259575, “Evaluation of a large library of (thiazol-2-yl)hydrazones and analogues as histone acetyltransferase inhibitors: enzyme and cellular studies” (2014).

Calls of active or inactive are those of the source. The calls are words filed in the database; no cut-off is given here.

The target of experiment [1] is Histone acetyltransferase p300 (Homo sapiens) (UniProt Q09472). Briefly: Inhibition of recombinant human p300 catalytic domain (1284 to 1673 aa) using histone H3 at 200 uM after 1 hr by radiochemical assay in presence of [acetyl-3H]-acetyl coenzyme A.
Experiment [2] has the same target. Description: Inhibition of recombinant human p300 catalytic domain (1284 to 1673 aa) using histone H3 at 400 uM after 1 hr by radiochemical assay in presence of [acetyl-3H]-acetyl coenzyme A.
The test system of experiment [3] is U-937. Description: Induction of apoptosis in human U937 cells at 100 uM after 30 hrs by FACS analysis relative to control. Format: functional. In a few lines: (§1)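 Cells cultured at 37 °C, 5% CO2 in RPMI-1640 plus 10% heat-inactivated FBS and antibiotics; treated 30 h; apoptosis read by FACS as the pre-G1 population, compared with untreated control.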
The target in experiment [4] is Histone acetyltransferase p300 (Homo sapiens) (UniProt Q09472). Description: Inhibition of recombinant human p300 catalytic domain (1284 to 1673 aa) using histone H3 at 100 uM after 1 hr by radiochemical assay in presence of [acetyl-3H]-acetyl coenzyme A.
Experiment [5] deals with HCT-116. Briefly: Induction of apoptosis in human HCT116 cells at 100 uM after 30 hrs by FACS analysis relative to control. The class given is functional. In a few lines:
as §1

For experiment [6], the system named is U-937. Briefly: Induction of human U937 cell differentiation assessed as CD11c expression at 100 uM after 30 hrs by propidium iodide-based flow cytometry relative to control. Format: functional. A digest of the protocol:
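U937 cells treated 30 h, then stained 1 h at 4 °C in dark with PE-conjugated anti-CD11c (mouse IgG1-PE isotype for controls), washed, resuspended in PBS with propidium iodide; flow cytometry, CD11c-positive percentage after subtracting PI-positive dead cells, versus control.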

The test system of experiment [7] is U-937. Description: Induction of apoptosis in human U937 cells at 100 uM after 30 hrs by FACS analysis relative to control relative to CPTH6. Format: functional.
Experiment [8] has as its system U-937. Briefly: Induction of apoptosis in human U937 cells at 100 uM after 30 hrs by FACS analysis relative to control in presence of CPTH6. Format: functional, cell-based.
The target of experiment [9] is Histone acetyltransferase KAT2B (Homo sapiens) (UniProt Q92831). Description: Inhibition of recombinant human PCAF catalytic domain (492 to 658 aa) using histone H3 at 100 uM after 1 hr by radiochemical assay in presence of [acetyl-3H]-acetyl coenzyme A.
In experiment [10] the test system is HCT-116. Briefly: Cell cycle arrest at G1 phase in human HCT116 cells at 100 uM after 30 hrs by propidium iodide-based flow cytometry relative to control. The class given is functional. In a few lines:
(§2)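 Cells kept at 37 °C, 5% CO2 in RPMI-1640 with 10% heat-inactivated FBS, penicillin, streptomycin, L-glutamine, amphotericin B; plated at 2 × 10^5 cells/mL, exposed 30 h, then suspended in PBS with 0.1% sodium citrate, 0.1% NP40 and propidium iodide; 30 min room temperature in dark; flow cytometry, cell-cycle phase distribution versus untreated control.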

Experiment [11] deals with U-937. Briefly: Cell cycle arrest in human U937 cells assessed as reduction in cells at S phase at 100 uM after 30 hrs by propidium iodide-based flow cytometry relative to control. The class given is functional. A digest of the protocol:
as §2

Experiment [12] concerns U-937. Briefly: Cell cycle arrest at G1 phase in human U937 cells at 100 uM after 30 hrs by propidium iodide-based flow cytometry relative to control. Format: functional. A digest of the protocol:
as §2

Histone acetyltransferase KAT2B (Homo sapiens), sequence (Q92831 whole entry, looked up, the tested form may be a part): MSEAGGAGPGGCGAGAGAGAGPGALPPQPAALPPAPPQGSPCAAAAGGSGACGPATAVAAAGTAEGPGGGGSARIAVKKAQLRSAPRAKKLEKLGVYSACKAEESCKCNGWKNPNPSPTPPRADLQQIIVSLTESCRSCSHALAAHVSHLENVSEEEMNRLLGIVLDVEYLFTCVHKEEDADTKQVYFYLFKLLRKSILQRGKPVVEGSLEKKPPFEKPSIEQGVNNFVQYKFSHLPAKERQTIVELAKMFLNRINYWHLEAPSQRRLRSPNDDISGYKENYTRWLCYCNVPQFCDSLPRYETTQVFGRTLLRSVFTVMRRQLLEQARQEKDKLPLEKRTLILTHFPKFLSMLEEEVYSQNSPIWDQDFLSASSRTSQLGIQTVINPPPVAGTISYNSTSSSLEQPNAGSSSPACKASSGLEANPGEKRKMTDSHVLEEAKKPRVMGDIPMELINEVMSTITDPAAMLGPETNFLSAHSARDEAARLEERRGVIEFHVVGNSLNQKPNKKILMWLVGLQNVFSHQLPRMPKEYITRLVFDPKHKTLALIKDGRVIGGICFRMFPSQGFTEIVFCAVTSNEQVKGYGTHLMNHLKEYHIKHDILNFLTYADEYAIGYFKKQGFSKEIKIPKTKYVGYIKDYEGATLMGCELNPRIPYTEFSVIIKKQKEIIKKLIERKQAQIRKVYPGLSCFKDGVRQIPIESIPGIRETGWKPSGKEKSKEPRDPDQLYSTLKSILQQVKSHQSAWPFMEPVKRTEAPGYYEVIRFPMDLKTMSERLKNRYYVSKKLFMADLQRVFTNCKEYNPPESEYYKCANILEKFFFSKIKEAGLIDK
Histone acetyltransferase p300 (Homo sapiens), sequence (Q09472 whole entry, the tested form may be a part): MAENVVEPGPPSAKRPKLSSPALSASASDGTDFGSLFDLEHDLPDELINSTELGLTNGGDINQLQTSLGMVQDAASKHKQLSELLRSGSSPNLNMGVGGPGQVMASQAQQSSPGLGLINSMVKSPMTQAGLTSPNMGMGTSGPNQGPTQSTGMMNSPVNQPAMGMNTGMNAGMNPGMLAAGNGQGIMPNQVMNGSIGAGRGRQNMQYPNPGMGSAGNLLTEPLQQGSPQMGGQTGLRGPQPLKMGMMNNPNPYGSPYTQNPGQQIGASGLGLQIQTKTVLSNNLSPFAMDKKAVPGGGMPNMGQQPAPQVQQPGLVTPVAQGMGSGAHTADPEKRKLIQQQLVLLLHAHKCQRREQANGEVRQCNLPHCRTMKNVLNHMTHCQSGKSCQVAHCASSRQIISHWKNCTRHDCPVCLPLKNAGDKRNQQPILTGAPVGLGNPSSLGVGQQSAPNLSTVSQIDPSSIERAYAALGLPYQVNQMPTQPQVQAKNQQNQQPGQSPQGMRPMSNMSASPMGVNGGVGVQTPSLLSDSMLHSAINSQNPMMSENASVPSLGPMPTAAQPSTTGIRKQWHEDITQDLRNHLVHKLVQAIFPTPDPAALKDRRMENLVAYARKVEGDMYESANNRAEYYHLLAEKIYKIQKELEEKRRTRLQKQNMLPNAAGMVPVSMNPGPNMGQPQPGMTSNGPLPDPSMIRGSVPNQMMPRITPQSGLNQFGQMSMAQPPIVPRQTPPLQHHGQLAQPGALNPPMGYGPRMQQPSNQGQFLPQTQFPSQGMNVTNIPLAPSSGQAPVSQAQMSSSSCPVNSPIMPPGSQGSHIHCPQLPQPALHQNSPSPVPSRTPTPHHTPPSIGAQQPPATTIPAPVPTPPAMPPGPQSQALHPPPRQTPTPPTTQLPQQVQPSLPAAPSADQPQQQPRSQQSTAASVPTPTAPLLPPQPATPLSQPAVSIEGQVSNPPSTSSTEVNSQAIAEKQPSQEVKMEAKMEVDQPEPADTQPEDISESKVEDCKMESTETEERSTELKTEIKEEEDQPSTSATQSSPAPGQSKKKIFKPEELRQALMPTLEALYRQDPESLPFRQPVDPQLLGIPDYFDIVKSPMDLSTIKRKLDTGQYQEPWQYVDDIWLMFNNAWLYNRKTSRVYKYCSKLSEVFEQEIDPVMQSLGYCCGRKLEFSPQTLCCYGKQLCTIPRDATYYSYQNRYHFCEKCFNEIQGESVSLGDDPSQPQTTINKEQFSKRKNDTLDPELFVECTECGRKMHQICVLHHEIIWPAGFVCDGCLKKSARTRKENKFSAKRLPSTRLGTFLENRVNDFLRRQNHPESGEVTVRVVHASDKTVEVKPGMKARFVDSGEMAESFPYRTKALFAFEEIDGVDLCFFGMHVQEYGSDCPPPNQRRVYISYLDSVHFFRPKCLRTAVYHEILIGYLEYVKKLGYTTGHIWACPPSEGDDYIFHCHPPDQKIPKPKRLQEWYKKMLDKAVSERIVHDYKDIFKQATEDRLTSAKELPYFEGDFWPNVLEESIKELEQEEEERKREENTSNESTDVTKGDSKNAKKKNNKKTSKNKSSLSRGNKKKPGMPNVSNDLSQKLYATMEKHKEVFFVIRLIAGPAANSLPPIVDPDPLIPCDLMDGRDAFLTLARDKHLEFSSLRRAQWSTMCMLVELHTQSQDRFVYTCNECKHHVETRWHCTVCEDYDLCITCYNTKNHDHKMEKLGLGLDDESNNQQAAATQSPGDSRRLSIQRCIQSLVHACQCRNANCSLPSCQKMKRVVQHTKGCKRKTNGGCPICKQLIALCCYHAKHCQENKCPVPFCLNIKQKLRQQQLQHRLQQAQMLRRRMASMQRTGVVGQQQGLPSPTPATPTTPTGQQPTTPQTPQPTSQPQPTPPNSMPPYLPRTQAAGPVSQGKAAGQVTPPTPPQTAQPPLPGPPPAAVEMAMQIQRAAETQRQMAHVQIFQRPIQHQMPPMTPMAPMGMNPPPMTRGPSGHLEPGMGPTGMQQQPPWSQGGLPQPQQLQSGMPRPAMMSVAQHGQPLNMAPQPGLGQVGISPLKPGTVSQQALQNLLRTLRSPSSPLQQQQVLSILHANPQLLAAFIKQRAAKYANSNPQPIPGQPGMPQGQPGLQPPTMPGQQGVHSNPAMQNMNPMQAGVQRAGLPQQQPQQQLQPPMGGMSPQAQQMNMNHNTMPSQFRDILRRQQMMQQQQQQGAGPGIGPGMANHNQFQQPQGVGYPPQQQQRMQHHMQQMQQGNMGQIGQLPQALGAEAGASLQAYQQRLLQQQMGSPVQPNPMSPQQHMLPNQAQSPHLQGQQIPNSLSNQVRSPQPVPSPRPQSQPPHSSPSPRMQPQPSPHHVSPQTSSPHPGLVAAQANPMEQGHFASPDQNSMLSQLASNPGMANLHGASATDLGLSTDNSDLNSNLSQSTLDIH

On to `C/C(=N/Nc1nc(-c2ccc(Cl)cc2)cs1)c1cc2ccccc2oc1=O`, for which the inhibition in experiment [1] was 86%; in [2], 97%; in experiment [4] it was 62%; in [9], 11%. Moreover, the Activity in the experiment with U-937 [3] was 44%; in the experiment on HCT-116 [5] it was 10%. The outcome in the experiment with U-937 [6] and in the experiment on U-937 [8] was Active. In addition, the “fold change (FC)” value in the experiment on U-937 [7] is reported as 1.5.
Take `O=c1cc(-c2ccc(Cl)cc2)nc(NN=C2CCCC2)[nH]1`: the inhibition was 46% in experiment [1], 54% in experiment [2], 31% in experiment [4] and 10% in [9].
On to `CC1CC/C(=N/Nc2nc(-c3cc4ccccc4oc3=O)cs2)C1` (stereo not given), for which the inhibition in [1] worked out at 52%; in [2] it was 69%; in experiment [4], 41%; in experiment [9], 13%. Besides, in the experiment with HCT-116 [10], the outcome was Active.
Turning to `c1ccc(-c2csc(NN=C3CCCC3)n2)cc1`, the inhibition in [1] amounted to 56%; in experiment [2], 54%; in [4], 37%; in experiment [9], 15%.
On to `Clc1ccc(-c2csc(N/N=C\c3c[nH]c4ccccc34)n2)cc1`, for which the inhibition in [1] came out at 79%; in [2], 97%; in experiment [4], 61%; in experiment [9] it was 0%. Also, the Activity worked out at 44% with U-937 [3] and 10% in the experiment on HCT-116 [5]. The outcome with U-937 [6] and in the experiment on U-937 [8] was Active. Besides, in the experiment with U-937 [7], the “fold change (FC)” value was determined as 1.5.
Consider `O=[N+]([O-])c1cccc(-c2csc(NN=C3CCCC3)n2)c1`, for which the inhibition in experiment [1] turned out to be 51%; in [2] it was 60%; in experiment [4], 44%; in [9], 15%.
Taken in the same sequence, the figures for `C/C(=N/Nc1nc(-c2ccc(Cl)cc2)cs1)c1nccs1` were 55%, 67%, 46% and 10%.
For `CC1CC/C(=N/Nc2nc(-c3ccc(Cl)cc3)cc(=O)[nH]2)C1` (stereo not given), in that order: 55%, 64%, 41% and 8%.
For `CC1CC/C(=N/Nc2nc(-c3ccc(Cl)cc3)cs2)C1` (stereo not given), the values for the Activity in the experiment with U-937 [3] and in the experiment on HCT-116 [5] were 29% and 11.5%, respectively. Besides, the values for the inhibition in [4] and in [9] were 27% and 0%, respectively.
With `Fc1ccc(-c2csc(NN=C3CCCC3)n2)cc1`, the outcome with U-937 [11], in the experiment on HCT-116 [10], in the experiment on U-937 [12], with U-937 [6] and in the experiment with U-937 [8] was Active. For the same compound, the inhibition in [1] turned out to be 62%; in [2], 91%; in experiment [4], 35%; in experiment [9] it was 12%. For the same compound, the Activity in the experiment with U-937 [3] was found to be 44%; with HCT-116 [5], 10%. In addition, the “fold change (FC)” value in the experiment with U-937 [7] was 1.5.
Regarding `CC(C)=NNc1nc(-c2cccc([N+](=O)[O-])c2)cs1`, the inhibition in experiment [1] was 54%; in [2] it was 76%; in experiment [4] it was 33%; in [9], 7%. The result in the experiment with HCT-116 [10] was Active. Besides, the Activity with HCT-116 [5] was found to be 10%.
Regarding `C/C(=N/Nc1nc(-c2ccc(Cl)cc2)cs1)c1ccccn1`, the result in the experiment on U-937 [11], in the experiment with U-937 [12] and in the experiment with U-937 [6] was Active. In addition, the inhibition in [1] turned out to be 69%; in experiment [2], 87%; in [4], 51%; in experiment [9] it was 10%.
Regarding `COc1ccc(-c2csc(NN=C3CCCC3)n2)cc1`, the inhibition in experiment [1] was 47%; in [2], 57%; in experiment [4], 33%; in experiment [9], 11%.
Taken in the same sequence, the figures for `Clc1ccc(-c2csc(NN=C3CCCC3)n2)cc1` were 47%, 61%, 34% and 1%.
